Activity calls are given as the source filed them. The rule behind the calls is not given here.
Assays:
Mus musculus [1] = test: Anticonvulsant activity in CF1 albino mouse assessed as protection against maximal electroshock-induced seizures at 30 mg/kg, ip after 4 hrs; type: functional, organism-based; design: dose 30 mg/kg
Method in brief: (§1)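 Adult male CF no. 1 albino mice (18-25 g). Test compound suspended in 0.5% methylcellulose and given intraperitoneally at 0.01 mL/g body weight. Maximal electroshock challenge at the stated time. Read-out is the number of animals protected over the number tested; neurotoxicity is scored in parallel.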

Mus musculus [2] = test: Anticonvulsant activity in CF1 albino mouse assessed as protection against scMet-induced seizures at 100 mg/kg, ip after 0.5 hrs; type: functional, organism-based; design: dose 100 mg/kg
Method in brief: (§2)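 Adult male CF no. 1 albino mice (18-25 g) dosed intraperitoneally with compound suspended in 0.5% methylcellulose (0.01 mL/g). Convulsant challenge given subcutaneously as a 0.85% pentylenetetrazol solution in 0.9% saline. Read-out is animals protected over animals tested, with neurotoxicity scored in parallel.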

Mus musculus [3] = test: Neurotoxicity in CF1 albino mouse at 300 mg/kg, ip after 4 hrs; type: toxicity, organism-based; design: dose 300 mg/kg, route intraperitoneal; settings: in vivo
Method in brief: (§3)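 Male CF no. 1 albino mice (18-25 g) received a single ip dose as a suspension in 0.5% methylcellulose. The read-out was the number of animals showing neurotoxicity (minimal motor impairment) over the number tested.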

Rattus norvegicus [4] = test: Anticonvulsant activity in albino Sprague-Dawley rat assessed as protection against maximal electroshock-induced seizures at 30 mg/kg, po after 1 hr; type: functional, organism-based; design: dose 30 mg/kg
Method in brief: (§4)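 Adult male Sprague-Dawley albino rats (100-150 g) dosed orally with compound suspended in 0.5% methylcellulose (0.04 mL per 10 g). Maximal electroshock challenge at the stated time. Protection is scored in 25% steps as the fraction of animals protected, with neurotoxicity recorded in parallel.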

Mus musculus [5] = test: Neurotoxicity in CF1 albino mouse at 30 mg/kg, ip after 4 hrs; type: toxicity, organism-based; design: dose 30 mg/kg, route intraperitoneal; settings: in vivo; method in brief: as §3
Rattus norvegicus [6] = test: Anticonvulsant activity in albino Sprague-Dawley rat assessed as protection against scMet-induced seizures at 30 mg/kg, po after 2 hrs; type: functional
Method in brief: (§5)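 Male Sprague-Dawley albino rats (100-150 g) were given the compound orally as a suspension in 0.5% methylcellulose. Seizures were induced by subcutaneous pentylenetetrazol, dissolved in 0.9% saline as a 2.82% solution. The read-out was animals protected over animals tested.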

Mus musculus [7] = test: Neurotoxicity in CF1 albino mouse at 100 mg/kg, ip after 0.5 hrs; type: toxicity, organism-based; design: dose 100 mg/kg, route intraperitoneal; settings: in vivo; method in brief: as §3
Rattus norvegicus [8] = test: Anticonvulsant activity in albino Sprague-Dawley rat assessed as protection against maximal electroshock-induced seizures at 30 mg/kg, po after 2 hrs; type: functional, organism-based; design: dose 30 mg/kg; method in brief: as §4
Mus musculus [9] = test: Neurotoxicity in CF1 albino mouse at 100 mg/kg, ip after 4 hrs; type: toxicity, organism-based; design: dose 100 mg/kg, route intraperitoneal; settings: in vivo; method in brief: as §3
Mus musculus [10] = test: Anticonvulsant activity in CF1 albino mouse assessed as protection against scMet-induced seizures at 300 mg/kg, ip after 0.5 hrs; type: functional, organism-based; design: dose 300 mg/kg; method in brief: as §2
Rattus norvegicus [11] = test: Anticonvulsant activity in albino Sprague-Dawley rat assessed as protection against maximal electroshock-induced seizures at 30 mg/kg, po after 30 mins; type: functional, organism-based; design: dose 30 mg/kg; method in brief: as §4
Mus musculus [12] = test: Anticonvulsant activity in CF1 albino mouse assessed as protection against scMet-induced seizures at 30 mg/kg, ip after 0.5 hrs; type: functional, organism-based; design: dose 30 mg/kg; method in brief: as §2
Rattus norvegicus [13] = test: Anticonvulsant activity in albino Sprague-Dawley rat assessed as protection against scMet-induced seizures at 30 mg/kg, po after 15 mins; type: functional; method in brief: as §5
Mus musculus [14] = test: Anticonvulsant activity in CF1 albino mouse assessed as protection against maximal electroshock-induced seizures at 100 mg/kg, ip after 0.5 hrs; type: functional, organism-based; design: dose 100 mg/kg; method in brief: as §1
Rattus norvegicus [15] = test: Anticonvulsant activity in albino Sprague-Dawley rat assessed as protection against maximal electroshock-induced seizures at 30 mg/kg, po after 15 mins; type: functional, organism-based; design: dose 30 mg/kg; method in brief: as §4
Mus musculus [16] = test: Anticonvulsant activity in CF1 albino mouse assessed as protection against maximal electroshock-induced seizures at 300 mg/kg, ip after 4 hrs; type: functional, organism-based; design: dose 300 mg/kg; method in brief: as §1
Mus musculus [17] = test: Anticonvulsant activity in CF1 albino mouse assessed as protection against maximal electroshock-induced seizures at 30 mg/kg, ip after 0.5 hrs; type: functional, organism-based; design: dose 30 mg/kg; method in brief: as §1
Mus musculus [18] = test: Anticonvulsant activity in CF1 albino mouse assessed as protection against scMet-induced seizures at 300 mg/kg, ip after 4 hrs; type: functional, organism-based; design: dose 300 mg/kg; method in brief: as §2
Rattus norvegicus [19] = test: Anticonvulsant activity in albino Sprague-Dawley rat assessed as protection against scMet-induced seizures at 30 mg/kg, po after 30 mins; type: functional; method in brief: as §5
Mus musculus [20] = test: Anticonvulsant activity in CF1 albino mouse assessed as protection against maximal electroshock-induced seizures at 300 mg/kg, ip after 0.5 hrs; type: functional, organism-based; design: dose 300 mg/kg; method in brief: as §1
Rattus norvegicus [21] = test: Anticonvulsant activity in albino Sprague-Dawley rat assessed as protection against scMet-induced seizures at 30 mg/kg, po after 1 hr; type: functional
Method in brief: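 Oral dosing of male Sprague-Dawley rats (100-150 g) with compound in 0.5% methylcellulose. Convulsant challenge given subcutaneously as a 2.82% pentylenetetrazol solution in 0.9% saline. Groups of about 8 rats per dose. For quantitation, doses spanning 0% to 100% protection were fitted by probit analysis to give ED50 with 95% confidence interval.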

Mus musculus [22] = test: Anticonvulsant activity in CF1 albino mouse assessed as protection against scMet-induced seizures at 30 mg/kg, ip after 4 hrs; type: functional, organism-based; design: dose 30 mg/kg; method in brief: as §2
Mus musculus [23] = test: Neurotoxicity in CF1 albino mouse at 300 mg/kg, ip after 0.5 hrs; type: toxicity, organism-based; design: dose 300 mg/kg, route intraperitoneal; settings: in vivo; method in brief: as §3
Mus musculus [24] = test: Neurotoxicity in CF1 albino mouse at 30 mg/kg, ip after 0.5 hrs; type: toxicity, organism-based; design: dose 30 mg/kg, route intraperitoneal; settings: in vivo; method in brief: as §3
Rattus norvegicus [25] = test: Anticonvulsant activity in albino Sprague-Dawley rat assessed as protection against maximal electroshock-induced seizures at 30 mg/kg, po after 4 hrs; type: functional, organism-based; design: dose 30 mg/kg; method in brief: as §4
Mus musculus [26] = test: Anticonvulsant activity in CF1 albino mouse assessed as protection against maximal electroshock-induced seizures at 100 mg/kg, ip after 4 hrs; type: functional, organism-based; design: dose 100 mg/kg; method in brief: as §1
Rattus norvegicus [27] = test: Anticonvulsant activity in albino Sprague-Dawley rat assessed as protection against scMet-induced seizures at 30 mg/kg, po after 4 hrs; type: functional, organism-based; design: dose 30 mg/kg; method in brief: as §5
Rattus norvegicus [28] = test: Anticonvulsant activity in albino Sprague-Dawley rat assessed as protection against scMet-induced seizures at 75 mg/kg, po after 30 mins; type: functional, organism-based; design: dose 75 mg/kg; method in brief: as §5
Rattus norvegicus [29] = test: Neurotoxicity in albino Sprague-Dawley rat assessed as animal exhibiting toxicity at 75 mg/kg, po; type: organism-based; design: dose 75 mg/kg, route oral; settings: in vivo
Method in brief: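 Neurotoxicity was scored in male Sprague-Dawley albino rats (100-150 g) dosed orally with a suspension in 0.5% methylcellulose. The read-out was the fraction of animals showing neurotoxicity (minimal motor impairment).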

Rattus norvegicus [30] = test: Anticonvulsant activity in albino Sprague-Dawley rat assessed as protection against maximal electroshock-induced seizures at 75 mg/kg, po after 30 mins; type: functional; method in brief: as §4
Rattus norvegicus [31] = test: Anticonvulsant activity in albino Sprague-Dawley rat assessed as protection against maximal electroshock-induced seizures at 75 mg/kg, po after 15 mins; type: functional; method in brief: as §4
Rattus norvegicus [32] = test: Anticonvulsant activity in albino Sprague-Dawley rat assessed as protection against scMet-induced seizures at 75 mg/kg, po after 4 hrs; type: functional, organism-based; design: dose 75 mg/kg; method in brief: as §5
Rattus norvegicus [33] = test: Anticonvulsant activity in albino Sprague-Dawley rat assessed as protection against scMet-induced seizures at 75 mg/kg, po after 1 hr; type: functional, organism-based; design: dose 75 mg/kg; method in brief: as §5
Mus musculus [34] = test: Anticonvulsant activity in CF1 albino mouse assessed as protection against scMet-induced seizures at 100 mg/kg, ip after 4 hrs; type: functional, organism-based; design: dose 100 mg/kg; method in brief: as §2
Rattus norvegicus [35] = test: Anticonvulsant activity in albino Sprague-Dawley rat assessed as protection against scMet-induced seizures at 75 mg/kg, po after 15 mins; type: functional, organism-based; design: dose 75 mg/kg; method in brief: as §5
Rattus norvegicus [36] = test: Anticonvulsant activity in albino Sprague-Dawley rat assessed as protection against maximal electroshock-induced seizures at 75 mg/kg, po after 1 hr; type: functional, organism-based; design: dose 75 mg/kg; method in brief: as §4
Rattus norvegicus [37] = test: Anticonvulsant activity in albino Sprague-Dawley rat assessed as protection against scMet-induced seizures at 75 mg/kg, po after 2 hrs; type: functional; method in brief: as §5
Rattus norvegicus [38] = test: Anticonvulsant activity in albino Sprague-Dawley rat assessed as protection against maximal electroshock-induced seizures at 75 mg/kg, po after 4 hrs; type: functional; method in brief: as §4
Rattus norvegicus [39] = test: Anticonvulsant activity in albino Sprague-Dawley rat assessed as protection against maximal electroshock-induced seizures at 75 mg/kg, po after 2 hrs; type: functional, organism-based; design: dose 75 mg/kg; method in brief: as §4

Compound | Activity (Mus musculus [1]) | Activity (Mus musculus [2]) | Activity (Mus musculus [3]) | Activity (Mus musculus [5]) | Activity (Mus musculus [10]) | Activity (Mus musculus [12]) | Activity (Mus musculus [14]) | Activity (Mus musculus [16]) | Activity (Mus musculus [17]) | Activity (Mus musculus [18]) | Activity (Mus musculus [20]) | Activity (Mus musculus [22]) | Activity (Mus musculus [24]) | Activity (Mus musculus [26]) | also measured
CC1(C)C(C)(C)C1(F)C(=O)NC(N)=O | Non-toxic | Non-toxic | Non-toxic | Non-toxic | Non-toxic | Non-toxic | Non-toxic | Non-toxic | Non-toxic | Non-toxic | Non-toxic | Non-toxic | Non-toxic | Non-toxic | Activity (Rattus norvegicus [4]): inactive; Activity (Rattus norvegicus [6]): 50%; Activity (Mus musculus [7]): Non-toxic; Activity (Rattus norvegicus [8]): inactive; Activity (Mus musculus [9]): Non-toxic; Activity (Rattus norvegicus [11]): inactive; Activity (Rattus norvegicus [13]): 25%; Activity (Rattus norvegicus [15]): inactive; Activity (Rattus norvegicus [19]): 25%; Activity (Rattus norvegicus [21]): 25%; Activity (Mus musculus [23]): Non-toxic; Activity (Rattus norvegicus [25]): inactive; Activity (Rattus norvegicus [27]): inactive
CC1(C)C(C)(C)C1(Cl)C(=O)O | Non-toxic | Non-toxic | Non-toxic | Non-toxic | Non-toxic | Non-toxic | Non-toxic | Non-toxic | Non-toxic | Non-toxic | Non-toxic | Non-toxic | Non-toxic | Non-toxic | Activity (Rattus norvegicus [28]): inactive; Activity (Rattus norvegicus [29]): Not Active; Activity (Rattus norvegicus [30]): 25%; Activity (Rattus norvegicus [31]): 25%; Activity (Rattus norvegicus [32]): inactive; Activity (Rattus norvegicus [33]): inactive; Activity (Mus musculus [34]): Non-toxic; Activity (Rattus norvegicus [35]): inactive; Activity (Rattus norvegicus [36]): inactive; Activity (Rattus norvegicus [37]): 25%; Activity (Rattus norvegicus [38]): 25%; Activity (Rattus norvegicus [39]): inactive

Reference: ChEMBL document CHEMBL1153988 (J Med Chem, 2009)
